Assay results published in ChEMBL document CHEMBL1139609, “In pursuit of alpha4beta2 nicotinic receptor partial agonists for smoking cessation: carbon analogs of (-)-cytisine” (Bioorg Med Chem Lett, 2005).

Tests used:
[1] = biological target: Neuronal acetylcholine receptor; alpha4/beta2 (Rattus norvegicus, UniProt P09483+P12390); assay: Inhibition of [3H]-nicotine binding to nicotinic acetylcholine receptor alpha4-beta2 in rat cortex
[2] = biological target: Neuronal acetylcholine receptor; alpha3/beta4 (Homo sapiens, UniProt P30926+P32297); assay: Inhibition of [3H]epibatidine binding to nicotinic acetylcholine receptor alpha3-beta4 of IMR32 cells; format: cell-based, IMR-32
Sequence of Neuronal acetylcholine receptor; alpha3/beta4 (P30926 whole entry): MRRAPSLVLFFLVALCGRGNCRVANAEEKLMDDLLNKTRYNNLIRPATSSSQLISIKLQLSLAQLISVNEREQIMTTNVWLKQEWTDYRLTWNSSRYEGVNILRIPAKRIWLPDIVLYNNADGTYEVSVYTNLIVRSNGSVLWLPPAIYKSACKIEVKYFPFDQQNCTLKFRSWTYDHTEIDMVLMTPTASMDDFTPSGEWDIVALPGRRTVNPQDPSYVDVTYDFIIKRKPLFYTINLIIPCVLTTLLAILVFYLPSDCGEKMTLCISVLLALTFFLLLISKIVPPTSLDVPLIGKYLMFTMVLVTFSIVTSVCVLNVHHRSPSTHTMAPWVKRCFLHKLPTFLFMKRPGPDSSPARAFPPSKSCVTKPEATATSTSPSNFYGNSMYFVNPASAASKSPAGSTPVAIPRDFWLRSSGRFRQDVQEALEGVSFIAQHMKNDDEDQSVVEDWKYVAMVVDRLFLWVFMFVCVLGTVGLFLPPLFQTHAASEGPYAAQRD
Sequence of Neuronal acetylcholine receptor; alpha3/beta4 (P32297 whole entry): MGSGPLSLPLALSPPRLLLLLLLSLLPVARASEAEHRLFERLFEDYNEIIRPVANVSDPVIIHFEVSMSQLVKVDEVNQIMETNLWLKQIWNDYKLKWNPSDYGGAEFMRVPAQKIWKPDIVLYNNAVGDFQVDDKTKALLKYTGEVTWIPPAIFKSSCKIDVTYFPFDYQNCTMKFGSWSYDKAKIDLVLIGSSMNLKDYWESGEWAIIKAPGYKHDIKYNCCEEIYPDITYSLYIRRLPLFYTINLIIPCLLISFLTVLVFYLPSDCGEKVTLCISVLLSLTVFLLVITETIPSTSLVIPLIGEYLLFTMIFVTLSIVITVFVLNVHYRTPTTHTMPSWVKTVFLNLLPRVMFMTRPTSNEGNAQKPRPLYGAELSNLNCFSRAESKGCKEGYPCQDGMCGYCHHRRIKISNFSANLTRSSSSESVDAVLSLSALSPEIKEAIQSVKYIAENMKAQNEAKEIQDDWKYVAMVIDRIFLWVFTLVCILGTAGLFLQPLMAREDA
Outline: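 Displacement of [3H]epibatidine binding in IMR32 cells, taken as the α3β4 nAChR site.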

[3] = biological target: Neuronal acetylcholine receptor subunit alpha-7 (Homo sapiens, UniProt P36544); assay: Inhibition of [3H]alpha-bungarotoxin binding to nicotinic acetylcholine receptor alpha7 of IMR32 cells; format: cell-based, IMR-32
Sequence of Neuronal acetylcholine receptor subunit alpha-7 (P36544 whole entry): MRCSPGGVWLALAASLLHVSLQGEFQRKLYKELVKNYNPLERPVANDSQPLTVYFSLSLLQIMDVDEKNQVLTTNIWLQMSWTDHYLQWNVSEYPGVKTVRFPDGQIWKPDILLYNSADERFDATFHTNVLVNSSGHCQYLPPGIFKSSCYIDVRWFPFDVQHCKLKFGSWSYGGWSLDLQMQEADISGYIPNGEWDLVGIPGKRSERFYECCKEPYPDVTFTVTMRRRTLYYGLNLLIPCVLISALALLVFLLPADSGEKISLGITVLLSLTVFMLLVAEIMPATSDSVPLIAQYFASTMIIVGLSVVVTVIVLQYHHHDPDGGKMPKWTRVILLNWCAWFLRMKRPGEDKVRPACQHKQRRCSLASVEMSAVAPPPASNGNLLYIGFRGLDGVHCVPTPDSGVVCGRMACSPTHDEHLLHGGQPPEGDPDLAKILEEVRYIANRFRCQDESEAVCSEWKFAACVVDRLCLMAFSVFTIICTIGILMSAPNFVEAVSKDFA

[4] = biological target: Neuronal acetylcholine receptor; alpha4/beta2 (Homo sapiens, UniProt P17787+P43681); assay: Binding affinity against nicotinic acetylcholine receptor alpha4-beta2 in human HEK293 cells using [3H]- nicotine as radioligand; format: cell-based
Sequence of Neuronal acetylcholine receptor; alpha4/beta2 (Homo sapiens, UniProt P17787+P43681) (P17787 whole entry): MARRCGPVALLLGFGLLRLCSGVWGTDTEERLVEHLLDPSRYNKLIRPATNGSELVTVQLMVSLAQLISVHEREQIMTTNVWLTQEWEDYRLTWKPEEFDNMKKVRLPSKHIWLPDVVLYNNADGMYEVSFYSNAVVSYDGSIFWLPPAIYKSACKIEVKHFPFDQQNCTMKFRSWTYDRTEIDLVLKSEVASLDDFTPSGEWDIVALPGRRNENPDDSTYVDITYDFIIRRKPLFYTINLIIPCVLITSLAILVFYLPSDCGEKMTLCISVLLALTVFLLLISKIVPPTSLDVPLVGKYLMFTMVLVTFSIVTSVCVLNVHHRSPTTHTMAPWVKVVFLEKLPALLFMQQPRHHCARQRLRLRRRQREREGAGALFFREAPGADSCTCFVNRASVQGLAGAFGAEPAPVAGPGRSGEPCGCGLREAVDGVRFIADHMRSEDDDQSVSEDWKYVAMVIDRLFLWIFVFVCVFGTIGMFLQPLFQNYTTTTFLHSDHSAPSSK
Sequence of Neuronal acetylcholine receptor; alpha4/beta2 (Homo sapiens, UniProt P17787+P43681) (P43681 whole entry): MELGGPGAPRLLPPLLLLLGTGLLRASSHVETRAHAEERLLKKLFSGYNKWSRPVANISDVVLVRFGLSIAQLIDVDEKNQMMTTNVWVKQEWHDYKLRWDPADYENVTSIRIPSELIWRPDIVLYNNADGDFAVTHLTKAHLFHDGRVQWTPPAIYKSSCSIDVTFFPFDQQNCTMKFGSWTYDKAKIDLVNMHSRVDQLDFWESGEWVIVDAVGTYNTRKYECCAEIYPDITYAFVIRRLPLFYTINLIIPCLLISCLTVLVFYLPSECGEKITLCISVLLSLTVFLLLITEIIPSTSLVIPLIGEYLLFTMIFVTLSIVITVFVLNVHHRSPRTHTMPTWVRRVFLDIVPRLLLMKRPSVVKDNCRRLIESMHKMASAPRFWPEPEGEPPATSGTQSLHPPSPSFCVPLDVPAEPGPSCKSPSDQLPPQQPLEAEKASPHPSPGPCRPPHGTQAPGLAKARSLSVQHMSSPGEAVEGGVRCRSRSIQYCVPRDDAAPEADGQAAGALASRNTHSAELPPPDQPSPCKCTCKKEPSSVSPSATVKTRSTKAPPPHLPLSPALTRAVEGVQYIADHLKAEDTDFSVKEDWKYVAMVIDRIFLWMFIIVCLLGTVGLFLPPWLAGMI

[5] = Inhibition of [3H]alpha-bungarotoxin binding to nicotinic acetylcholine receptor alpha-1-beta-1-delta-gamma of electroplax; design: species or system pisces

Sequence of Neuronal acetylcholine receptor; alpha4/beta2 (Rattus norvegicus, UniProt P09483+P12390) (P09483 whole entry): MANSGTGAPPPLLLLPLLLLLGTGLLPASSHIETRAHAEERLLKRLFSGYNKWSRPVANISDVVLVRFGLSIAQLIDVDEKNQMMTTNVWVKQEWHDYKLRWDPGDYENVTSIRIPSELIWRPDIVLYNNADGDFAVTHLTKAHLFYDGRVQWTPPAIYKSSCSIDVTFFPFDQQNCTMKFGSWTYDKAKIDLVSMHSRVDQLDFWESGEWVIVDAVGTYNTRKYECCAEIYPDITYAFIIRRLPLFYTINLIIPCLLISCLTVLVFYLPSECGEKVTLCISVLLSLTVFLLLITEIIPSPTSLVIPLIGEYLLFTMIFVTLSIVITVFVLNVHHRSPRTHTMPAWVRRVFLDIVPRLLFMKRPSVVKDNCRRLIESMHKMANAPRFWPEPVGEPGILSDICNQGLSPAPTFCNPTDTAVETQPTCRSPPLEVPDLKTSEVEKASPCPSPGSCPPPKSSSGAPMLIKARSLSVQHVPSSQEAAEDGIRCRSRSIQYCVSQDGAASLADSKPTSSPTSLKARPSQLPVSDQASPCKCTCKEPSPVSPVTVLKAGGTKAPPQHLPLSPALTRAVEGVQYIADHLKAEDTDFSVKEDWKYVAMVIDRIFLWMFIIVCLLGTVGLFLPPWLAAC
Sequence of Neuronal acetylcholine receptor; alpha4/beta2 (Rattus norvegicus, UniProt P09483+P12390) (P12390 whole entry): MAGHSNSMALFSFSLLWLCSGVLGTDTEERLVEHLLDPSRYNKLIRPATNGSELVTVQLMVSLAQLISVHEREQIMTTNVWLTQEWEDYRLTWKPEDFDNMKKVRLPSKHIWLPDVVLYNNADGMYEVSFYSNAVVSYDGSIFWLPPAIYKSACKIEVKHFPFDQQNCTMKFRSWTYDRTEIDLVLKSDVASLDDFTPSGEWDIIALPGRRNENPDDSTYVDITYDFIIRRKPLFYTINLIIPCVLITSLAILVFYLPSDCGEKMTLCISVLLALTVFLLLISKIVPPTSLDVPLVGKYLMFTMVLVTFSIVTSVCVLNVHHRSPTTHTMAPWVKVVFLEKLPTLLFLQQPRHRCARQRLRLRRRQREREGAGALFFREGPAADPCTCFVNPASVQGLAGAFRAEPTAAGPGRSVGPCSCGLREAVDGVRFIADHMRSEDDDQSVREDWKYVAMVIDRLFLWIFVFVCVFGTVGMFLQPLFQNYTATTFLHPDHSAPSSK

SMILES | Ki [4] [nM] | further results
COc1ccc2c(c1)CC1CNCC2C1 (stereo unspecified) | 1.4 | Ki [1]: 3.2 nM; Ki [2]: 810 nM; Ki [3]: 2400 nM
COc1ccc(-c2ccc3c(c2)CC2CNCC3C2)cc1 (stereo unspecified) | 370 | 
FC(F)Oc1ccc2c(c1)CC1CNCC2C1 (stereo unspecified) | 7 | Ki [3]: 1700 nM
FC(F)(F)c1ccc(-c2ccc3c(c2)CC2CNCC3C2)cc1 (stereo unspecified) | 200 | 
c1ccc(-c2ccc3c(c2)CC2CNCC3C2)cc1 (stereo unspecified) | > 500 | 
COc1ccc2c(c1O)CC1CNCC2C1 (stereo unspecified) | 13 | 
Oc1cccc2c1CC1CNCC2C1 (stereo unspecified) | 2.9 | 
c1cncc(-c2ccc3c(c2)CC2CNCC3C2)c1 (stereo unspecified) | > 500 | 
COc1ccc2c(c1)C1CNCC(C2)C1 (stereo unspecified) |  | Ki [1]: 90 nM
O=c1oc2ccc3c(c2o1)CC1CNCC3C1 (stereo unspecified) | > 500 | 
O=[N+]([O-])c1ccc2c(c1)C1CNCC(C2)C1 (stereo unspecified) | 6.5 | Ki [2]: 980 nM
O=[N+]([O-])c1ccc2c(c1)CC1CNCC2C1 (stereo unspecified) | 4.9 | Ki [2]: 340 nM
COC(=O)c1ccc2c(c1)CC1CNCC2C1 (stereo unspecified) | 34 | 
Fc1ccc2c(c1)CC1CNCC2C1 (stereo unspecified) | 2 | Ki [2]: 710 nM; Ki [3]: 350 nM
Fc1cccc2c1CC1CNCC2C1 (stereo unspecified) | 6.5 | Ki [3]: 830 nM
CC(C)(O)c1ccc2c(c1)CC1CNCC2C1 (stereo unspecified) | 264 | 
COc1cccc2c1CC1CNCC2C1 (stereo unspecified) | > 500 | 
Nc1cccc(-c2ccc3c(c2)CC2CNCC3C2)c1 (stereo unspecified) | > 500 | 
CC(C)c1ccc2c(c1)CC1CNCC2C1 (stereo unspecified) | 72 | 
CCOc1ccc2c(c1)CC1CNCC2C1 (stereo unspecified) | 13 | 
Oc1ccc2c(c1)C1CNCC(C2)C1 (stereo unspecified) |  | Ki [1]: 75 nM
O=[N+]([O-])c1cccc2c1C1CNCC(C2)C1 (stereo unspecified) | 14 | 
Fc1ccc2c(c1F)CC1CNCC2C1 (stereo unspecified) | 0.44 | Ki [2]: 810 nM; Ki [3]: 520 nM; Ki [5]: 3000 nM
NC(=O)COc1ccc2c(c1)CC1CNCC2C1 (stereo unspecified) | > 500 | 
c1ccc2c(c1)CC1CNCC2C1 (stereo unspecified) | 34 | Ki [1]: 65 nM
c1cc2c(c3c1CC1CNCC3C1)OCO2 (stereo unspecified) | 5.7 | Ki [2]: 1900 nM; Ki [3]: 5100 nM; Ki [5]: 4500 nM
Oc1ccc2c(c1)CC1CNCC2C1 (stereo unspecified) | 90 | 
O=c1cccc2n1C[C@@H]1CNC[C@H]2C1 [CYTISINICLINE] | 0.23 | Ki [3]: 4200 nM; Ki [5]: 250 nM
